What was measured:
Translocator protein [1] = biological target: T1, Translocator protein (Rattus norvegicus, UniProt P16257); assay: Displacement of [11C][…] from Sprague-Dawley rat brain PBR; format: tissue-based
Translocator protein [2] = biological target: T1, Translocator protein; assay: Displacement of [11C]DAA1106 from Sprague-Dawley rat brain PBR; format: tissue-based
[3] = Distribution coefficient of the compound, log D; format: physicochemical; conditions: octanol/water
How it was run: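 [11C]ligand (3-5 MBq) shaken with 1-octanol and 10 mM phosphate buffer pH 7.4, 5 mL each, then equilibrated 1 h at room temperature. Both phases counted by gamma counter; log D taken as the organic/aqueous concentration ratio (n=3).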

[4] = biological target: GABA-A receptor; anion channel; assay: Displacement of [11C]Flumazenil from Sprague-Dawley rat brain CBR; format: tissue-based
Rattus norvegicus [5] = assay: Ratio for decrease in uptake in iv dosed Sprague-Dawley rat brain olfactory bulb to frontal cortex after 30 mins per gram of wet tissue in presence of 1 mg/kg DAA1106; format: ADME, organism-based; parameters: dose 1 mg/kg, route intravenous; conditions: in vivo, 0.5 h
How it was run: (§1)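 Rats given [11C]ligand 45-50 MBq iv, alone or mixed with nonradioactive DAA1106 (1 mg/kg in 10% EtOH/saline). Killed 30 min later under ether. Brains frozen, cut into 20 µm sagittal cryosections and exposed to imaging plates for 60 min. Regional radioactivity read by bioimaging analyzer; brain uptake expressed as % injected dose per gram wet tissue (n=3).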

Rattus norvegicus [6] = assay: Decrease in uptake in iv dosed Sprague-Dawley rat brain striatum after 30 mins per gram of wet tissue in presence of 1 mg/kg DAA1106; format: ADME, organism-based; parameters: dose 1 mg/kg, route intravenous; conditions: in vivo, 0.5 h; how it was run: as §1
[7] = Plasma half life in iv dosed monkey; format: ADME, organism-based, Macaca mulatta; conditions: rhesus monkey
How it was run: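 Monkey given [11C]ligand 70-80 MBq iv. Arterial blood drawn at 1, 2, 5, 10, 20, 30 and 60 min. Plasma deproteinized with CH3CN and analysed by radio-HPLC for percentage of unchanged ligand.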

Rattus norvegicus [8] = assay: Uptake in iv dosed Sprague-Dawley rat brain after 30 mins per gram of wet tissue; format: ADME, organism-based; conditions: in vivo, 0.5 h; how it was run: as §1
Rattus norvegicus [9] = assay: Ratio for decrease in uptake in iv dosed Sprague-Dawley rat brain cerebellum to frontal cortex after 30 mins per gram of wet tissue in presence of 1 mg/kg DAA1106; format: ADME, organism-based; parameters: dose 1 mg/kg, route intravenous; conditions: in vivo, 0.5 h; how it was run: as §1
Rattus norvegicus [10] = assay: Decrease in uptake in iv dosed Sprague-Dawley rat brain frontal cortex after 30 mins per gram of wet tissue in presence of 1 mg/kg DAA1106; format: ADME, organism-based; parameters: dose 1 mg/kg, route intravenous; conditions: in vivo, 0.5 h; how it was run: as §1
Rattus norvegicus [11] = assay: Ratio for decrease in uptake in iv dosed Sprague-Dawley rat brain striatum to frontal cortex after 30 mins per gram of wet tissue in presence of 1 mg/kg DAA1106; format: ADME, organism-based; parameters: dose 1 mg/kg, route intravenous; conditions: in vivo, 0.5 h; how it was run: as §1
Rattus norvegicus [12] = assay: Decrease in uptake in iv dosed Sprague-Dawley rat brain olfactory bulb after 30 mins per gram of wet tissue in presence of 1 mg/kg DAA1106; format: ADME, organism-based; parameters: dose 1 mg/kg, route intravenous; conditions: in vivo, 0.5 h; how it was run: as §1
Rhesus monkey [13] = assay: Decrease in uptake in iv dosed rhesus monkey brain occipital cortex after 90 mins in presence of 5 mg/kg […]; format: ADME, organism-based, Macaca mulatta; parameters: dose 5 mg/kg, route intravenous; conditions: in vivo, 1.5 h
How it was run: (§2)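 One awake male rhesus monkey (about 7.5 kg) imaged by 3D dynamic PET for 90 min after [11C]ligand 70-80 MBq iv. Blocker given iv 2 min before tracer: DAA1106 1 mg/kg, or PK11195 5 mg/kg, each in 10% EtOH/saline. Time-activity curves taken from 5 mm ROI on occipital cortex, as % dose/mL.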

Rattus norvegicus [14] = assay: Decrease in uptake in iv dosed Sprague-Dawley rat brain cerebellum after 30 mins per gram of wet tissue in presence of 1 mg/kg DAA1106; format: ADME, organism-based; parameters: dose 1 mg/kg, route intravenous; conditions: in vivo, 0.5 h; how it was run: as §1
Rhesus monkey [15] = assay: Decrease in uptake in iv dosed rhesus monkey brain occipital cortex after 90 mins in presence of 1 mg/kg DAA1106; format: ADME, organism-based, Macaca mulatta; parameters: dose 1 mg/kg, route intravenous; conditions: in vivo, 1.5 h; how it was run: as §2

T1 sequence (P16257 whole entry, looked up): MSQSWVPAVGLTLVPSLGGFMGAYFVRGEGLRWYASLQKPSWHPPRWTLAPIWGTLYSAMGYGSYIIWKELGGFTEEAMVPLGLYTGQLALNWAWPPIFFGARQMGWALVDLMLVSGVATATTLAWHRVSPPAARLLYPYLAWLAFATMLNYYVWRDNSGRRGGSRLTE

SMILES | Ki (Translocator protein [1]) [nM] | Ki (Translocator protein [2]) [nM] | logD [3] | Ki [4] [nM] | Ratio (Rattus norvegicus [5]) | Drug uptake (Rattus norvegicus [6]) [%] | half-life [7] [min] | Drug uptake (Rattus norvegicus [8]) [%] | Ratio (Rattus norvegicus [9]) | Drug uptake (Rattus norvegicus [10]) [%] | Ratio (Rattus norvegicus [11]) | Drug uptake (Rattus norvegicus [12]) [%] | Drug uptake (Rhesus monkey [13]) [%] | Drug uptake (Rattus norvegicus [14]) [%] | Drug uptake (Rhesus monkey [15]) [%]
CCOc1ccccc1CN(C(C)=O)c1ccc(Cl)cc1Oc1ccccc1 | 0.098 | 0.41 | 3.81 | > 1000 |  |  |  |  |  |  |  |  |  |  | 
COc1ccc(OC)c(CN(C(C)=O)c2cc(F)ccc2Oc2ccccc2)c1 | 0.095 |  |  | > 1000 |  |  |  |  |  |  |  |  |  |  | 
CC(=O)N(Cc1ccccc1OC(C)C)c1ccc(Cl)cc1Oc1ccccc1 | 0.19 | 0.68 | 4.02 | > 1000 |  |  |  |  |  |  |  |  |  |  | 
CC(=O)N(Cc1ccccc1O[11CH](C)C)c1ccc(Cl)cc1Oc1ccccc1 |  |  |  |  | 1.5 | 63 | 13 | 0.17 | 1 | 63 | 1 | 43 |  |  | 
CCC(C)N(C)C(=O)c1cc2ccccc2c(-c2ccccc2Cl)n1 (configuration not stated) [PK-11195] |  |  |  | > 1000 |  |  |  |  |  |  |  |  | 70 | 44 | 

The next lines start with the values.

Ki (Translocator protein [1]) [nM] | Ki (Translocator protein [2]) [nM] | logD [3] | Ki [4] [nM] | Ratio (Rattus norvegicus [5]) | Drug uptake (Rattus norvegicus [6]) [%] | half-life [7] [min] | Drug uptake (Rattus norvegicus [8]) [%] | Ratio (Rattus norvegicus [9]) | Drug uptake (Rattus norvegicus [10]) [%] | Ratio (Rattus norvegicus [11]) | Drug uptake (Rattus norvegicus [12]) [%] | Drug uptake (Rhesus monkey [13]) [%] | Drug uptake (Rattus norvegicus [14]) [%] | Drug uptake (Rhesus monkey [15]) [%] | SMILES
0.074 | 0.31 | 3.74 | > 1000 |  |  |  |  |  |  |  |  |  |  |  | COc1ccccc1CN(C(C)=O)c1ccc(Cl)cc1Oc1ccccc1
 |  |  |  | 1.5 | 63 | 20 | 0.27 | 1 | 63 | 1 | 33 |  |  |  | C[11CH2]Oc1ccccc1CN(C(C)=O)c1ccc(Cl)cc1Oc1ccccc1
 |  |  |  | 2.3 | 63 | 21 | 0.32 | 1 | 63 | 1 | 37 |  |  | 60 | CC(=O)N(Cc1ccccc1O[11CH3])c1ccc(Cl)cc1Oc1ccccc1
